In ChEMBL document CHEMBL2046311, “Design, synthesis, and molecular hybrids of caudatin and cinnamic acids as novel anti-hepatitis B virus agents” (Eur J Med Chem, 2012):
pIC50: −log10 of the molar value.

Assays:
Hepatitis B virus [1] = experiment: Antiviral activity against Hepatitis B virus infected in human HepG2(2.2.15) cells assessed as inhibition of viral surface antigen secretion by ELISA; format: functional, organism-based
Method in brief: (§1)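 HepG 2.2.15 cells in RPMI-1640 with 10% fetal calf serum at 37 °C, 5% CO2. Compounds dissolved in DMSO, culture DMSO below 2.5 μL/mL. Secreted HBeAg and HBsAg measured by ELISA. IC50 values are means of at least two experiments.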

Hepatitis B virus [2] = experiment: Antiviral activity against Hepatitis B virus infected in human HepG2(2.2.15) cells assessed as inhibition of viral DNA replication by PCR analysis; format: functional, organism-based
Method in brief: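 HepG 2.2.15 cells grown in RPMI-1640 with 10% fetal calf serum, […] and penicillin/streptomycin at 37 °C, 5% CO2. Compounds added in DMSO, kept below 2.5 μL/mL. HBV DNA quantified by SYBR Green real-time PCR with HBV-specific primers spanning 541–591 bp. IC50 values are means of at least two experiments.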

[3] = Selectivity index, ratio of CC50 for human HepG2(2.2.15) cells to IC50 for Hepatitis B virus infected in human HepG2(2.2.15) cells assessed as inhibition of viral surface antigen secretion; format: functional
Method in brief: (§2)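 SI calculated as CC50 (MTT, HepG 2.2.15) divided by IC50 for the named read-out (HBV DNA by real-time PCR, or HBeAg or HBsAg secretion by ELISA), in the same cell line.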

[4] = Cytotoxicity against human HepG2(2.2.15) cells by modified-MTT assay; format: cell-based
Method in brief: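 HepG 2.2.15 cells in RPMI-1640 with 10% fetal calf serum at 37 °C, 5% CO2. Compounds in DMSO, final DMSO below 2.5 μL/mL. Viability read by modified MTT method. CC50 is the mean of at least two experiments.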

Hepatitis B virus [5] = experiment: Antiviral activity against Hepatitis B virus infected in human HepG2(2.2.15) cells assessed as inhibition of viral e antigen secretion by ELISA; format: functional, organism-based; method in brief: as §1
[6] = Selectivity index, ratio of CC50 for human HepG2(2.2.15) cells to IC50 for Hepatitis B virus infected in human HepG2(2.2.15) cells assessed as inhibition of viral e antigen secretion; format: functional; method in brief: as §2
[7] = Selectivity index, ratio of CC50 for human HepG2(2.2.15) cells to IC50 for Hepatitis B virus infected in human HepG2(2.2.15) cells assessed as inhibition of viral DNA replication; format: functional; method in brief: as §2

Structure (SMILES) | pIC50 (Hepatitis B virus [1]) | pIC50 (Hepatitis B virus [2]) | Ratio CC50/IC50 [3] | CC50 [4] [µM] | pIC50 (Hepatitis B virus [5]) | Ratio CC50/IC50 [6] | Ratio CC50/IC50 [7]
CC(=O)[C@]1(O)CC[C@@]2(O)[C@]1(C)[C@H](OC(=O)/C=C(\C)C(C)C)C[C@@H]1[C@@]3(C)CC[C@H](OC(=O)/C=C/c4ccc(Br)cc4)CC3=CC[C@]12O | 4.44 | 4.80 | >35.5 | > 1290 | 3.31 | >2.7 | >80.6
CC(=O)[C@]1(O)CC[C@@]2(O)[C@]1(C)[C@H](OC(=O)/C=C(\C)C(C)C)C[C@@H]1[C@@]3(C)CC[C@H](OC(=O)/C=C/c4cccc(F)c4F)CC3=CC[C@]12O | 4.88 | 5.54 | 9 | 118 | 4.79 | 7.2 | >41.2
CC(=O)[C@]1(O)CC[C@@]2(O)[C@]1(C)[C@H](OC(=O)/C=C(\C)C(C)C)C[C@@H]1[C@@]3(C)CC[C@H](OC(=O)/C=C/c4cccc(C(F)(F)F)c4)CC3=CC[C@]12O | 3.95 | 4.83 | 6.4 | 718 | < 2.92 |  | 48.3
CC(=O)[C@]1(O)CC[C@@]2(O)[C@]1(C)[C@H](OC(=O)/C=C(\C)C(C)C)C[C@@H]1[C@@]3(C)CC[C@H](OC(=O)/C=C/c4cccc([N+](=O)[O-])c4)CC3=CC[C@]12O | 4.30 | 4.25 | >31.7 | > 1590 | 3.68 | >7.7 | >28.1
CC(=O)[C@]1(O)CC[C@@]2(O)[C@]1(C)[C@H](OC(=O)/C=C(\C)C(C)C)C[C@@H]1[C@@]3(C)CC[C@H](OC(=O)/C=C/c4ccccc4C)CC3=CC[C@]12O | 4.09 | 5.14 | 16.9 | 1370 | 3.64 | 6 | 190.4
CC(=O)[C@]1(O)CC[C@@]2(O)[C@]1(C)[C@H](OC(=O)/C=C(\C)C(C)C)C[C@@H]1[C@@]3(C)CC[C@H](O)CC3=CC[C@]12O [CAUDATIN] |  |  | 1.7 |  | < 3.74 | <1.3 | 6
CC(=O)[C@]1(O)CC[C@@]2(O)[C@]1(C)[C@H](OC(=O)/C=C(\C)C(C)C)C[C@@H]1[C@@]3(C)CC[C@H](OC(=O)/C=C/c4ccc(C)cc4)CC3=CC[C@]12O | 3.97 | 4.92 | 5.1 | 550 | < 3.26 |  | 46
CC(=O)[C@]1(O)CC[C@@]2(O)[C@]1(C)[C@H](OC(=O)/C=C(\C)C(C)C)C[C@@H]1[C@@]3(C)CC[C@H](OC(=O)/C=C/c4ccc(C(F)(F)F)cc4)CC3=CC[C@]12O | 4.22 | 5.00 | >21.1 | > 1270 | 2.90 | >1 | >125.9
CC(=O)[C@]1(O)CC[C@@]2(O)[C@]1(C)[C@H](OC(=O)/C=C(\C)C(C)C)C[C@@H]1[C@@]3(C)CC[C@H](OC(=O)/C=C/c4cccc(Br)c4)CC3=CC[C@]12O | 4.84 | 5.35 | 29.9 | 429 | 4.90 | 34.4 | 97
CC(=O)[C@]1(O)CC[C@@]2(O)[C@]1(C)[C@H](OC(=O)/C=C(\C)C(C)C)C[C@@H]1[C@@]3(C)CC[C@H](OC(=O)/C=C/c4c(F)c(F)c(F)c(F)c4F)CC3=CC[C@]12O | 4.58 | 5.00 |  | < 8.22 | 3.45 |  | 
COc1cc(/C=C/C(=O)O[C@H]2CC[C@@]3(C)C(=CC[C@]4(O)[C@@H]3C[C@@H](OC(=O)/C=C(\C)C(C)C)[C@@]3(C)[C@]4(O)CC[C@@]3(O)C(C)=O)C2)cc(OC)c1 | 4.53 | 4.93 | >34.6 | > 1020 | 3.42 | >2.7 | >87.4
COc1ccc(/C=C/C(=O)O[C@H]2CC[C@@]3(C)C(=CC[C@]4(O)[C@@H]3C[C@@H](OC(=O)/C=C(\C)C(C)C)[C@@]3(C)[C@]4(O)CC[C@@]3(O)C(C)=O)C2)c(OC)c1OC | 4.91 | 4.68 | >125 | > 1550 | 4.55 | >55.3 | >73.5
C[C@H](Cn1cnc2c(N)ncnc21)OCP(=O)(O)O [TENOFOVIR ANHYDROUS] |  | 6.17 | >1.2 | > 1740 | 2.94 | >1.5 | >2560.2
COc1cccc(/C=C/C(=O)O[C@H]2CC[C@@]3(C)C(=CC[C@]4(O)[C@@H]3C[C@@H](OC(=O)/C=C(\C)C(C)C)[C@@]3(C)[C@]4(O)CC[C@@]3(O)C(C)=O)C2)c1 | 4.98 | 5.35 | >102 | > 1080 | 4.60 | >43.3 | >241.2
COc1cccc(/C=C/C(=O)O[C@H]2CC[C@@]3(C)C(=CC[C@]4(O)[C@@H]3C[C@@H](OC(=O)/C=C(\C)C(C)C)[C@@]3(C)[C@]4(O)CC[C@@]3(OC(=O)/C=C/c3cccc(OC)c3)C(C)=O)C2)c1 | < 2.86 | < 3.47 |  | > 1370 | < 2.86 |  | 
CC(=O)[C@]1(O)CC[C@@]2(O)[C@]1(C)[C@H](OC(=O)/C=C(\C)C(C)C)C[C@@H]1[C@@]3(C)CC[C@H](OC(=O)/C=C/c4cc(C(F)(F)F)cc(C(F)(F)F)c4)CC3=CC[C@]12O | 3.36 | < 3.49 | >3 | > 1280 | 3.21 | >2.1 | 
CC(=O)[C@]1(O)CC[C@@]2(O)[C@]1(C)[C@H](OC(=O)/C=C(\C)C(C)C)C[C@@H]1[C@@]3(C)CC[C@H](OC(=O)/C=C/c4ccc(Cl)cc4)CC3=CC[C@]12O | 3.92 | 4.79 | 5.9 | 701 | < 3.15 |  | 43.1
COc1ccc(/C=C/C(=O)O[C@H]2CC[C@@]3(C)C(=CC[C@]4(O)[C@@H]3C[C@@H](OC(=O)/C=C(\C)C(C)C)[C@@]3(C)[C@]4(O)CC[C@@]3(OC(=O)/C=C/c3ccc(OC)c(OC)c3)C(C)=O)C2)cc1OC | 3.28 | < 3.51 | >2.3 | > 1210 | 3.20 | >1.9 | 
CC(=O)Oc1ccc(/C=C/C(=O)O[C@H]2CC[C@@]3(C)C(=CC[C@]4(O)[C@@H]3C[C@@H](OC(=O)/C=C(\C)C(C)C)[C@@]3(C)[C@]4(O)CC[C@@]3(O)C(C)=O)C2)cc1 | > 5.16 | 5.47 |  | < 6.96 | 3.64 |  | <2
CC(=O)[C@]1(O)CC[C@@]2(O)[C@]1(C)[C@H](OC(=O)/C=C(\C)C(C)C)C[C@@H]1[C@@]3(C)CC[C@H](OC(=O)/C=C/c4cccc(OC(F)(F)F)c4)CC3=CC[C@]12O | 3.63 | 5.24 | 2.5 | 584 | < 3.23 |  | 102.3
COc1cc(/C=C/C(=O)O[C@H]2CC[C@@]3(C)C(=CC[C@]4(O)[C@@H]3C[C@@H](OC(=O)/C=C(\C)C(C)C)[C@@]3(C)[C@]4(O)CC[C@@]3(O)C(C)=O)C2)ccc1OC(C)=O | > 5.00 | 5.36 |  | < 9.97 | 3.19 |  | <2.3
CC(=O)[C@]1(O)CC[C@@]2(O)[C@]1(C)[C@H](OC(=O)/C=C(\C)C(C)C)C[C@@H]1[C@@]3(C)CC[C@H](OC(=O)/C=C/c4ccc(O)c(O)c4)CC3=CC[C@]12O | 4.79 | 5.04 |  | 8.49 | < 3.25 |  | 
CC(=O)[C@]1(OC(=O)/C=C/c2ccccc2[N+](=O)[O-])CC[C@@]2(O)[C@]1(C)[C@H](OC(=O)/C=C(\C)C(C)C)C[C@@H]1[C@@]3(C)CC[C@H](OC(=O)/C=C/c4ccccc4[N+](=O)[O-])CC3=CC[C@]12O | 3.94 | < 3.36 | >15 | > 1740 | 3.28 | >3.3 | 
CC(=O)[C@]1(OC(=O)/C=C/c2ccc(Cl)cc2)CC[C@@]2(O)[C@]1(C)[C@H](OC(=O)/C=C(\C)C(C)C)C[C@@H]1[C@@]3(C)CC[C@H](OC(=O)/C=C/c4ccc(Cl)cc4)CC3=CC[C@]12O | < 3.54 | < 3.54 |  | > 1160 | < 3.54 |  | 
